Laboratory results as given in PubChem BioAssay.
Activity calls are given as the source filed them.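 Rule for the calls, unless noted: active = duplicate-averaged activation above buffer control mean plus 5 SD of those controls; inactive = the rest.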

Test system: not listed separately
Test: nonspecific flux increase, KCNQ1-free cells – parental CHO cells, counter-screen for KCNQ1 potentiator project (AID 493006);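 for activation: fluorescence ratio of max minus min over baseline after K+ and Tl+ depolarization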
Conditions: parental CHO-K1 cells, FluxOR thallium flux, at 10 µM; hits give high values
Procedure, shortened: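 Material: untransfected host CHO-K1 cells with FluxOR thallium dye. Timing: overnight 37 °C plating, 90 min RT dye, 20 min compound. Detection: kinetic FluxOR fluorescence, 10 s baseline, 110 s after stimulus. Read-out basis: max-minus-min fluorescence over baseline, percent of buffer-to-R-L3 span. Replicates: duplicate wells per compound, percent values averaged.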

Row | Structure (SMILES) | outcome | activation
1 | CN1CCN(c2cc(N3CCCC3)c([N+](=O)[O-])cc2F)CC1 | inactive | –
2 | CC1(C)C[C@H]2C=C(C=O)[C@]3(C=O)C[C@]3(C)[C@H]2C1 | inactive | –
3 | O=c1c(C=NCCN2CCNCC2)c(O)n(C2CCCCC2)c(=O)n1C1CCCCC1 | inactive | –
4 | COc1cc(-n2c(=S)[nH]c3ccccc3c2=O)c(Cl)cc1Cl | inactive | –
5 | c1ccc2c(c1)Sc1ccccc1N2CC1CN2CCC1CC2 (stereo unspecified) | inactive | –
6 | COc1ccc(C2NCc3ccc4c(c3-n3cccc32)OCO4)cc1O (stereo unspecified) | inactive | –
7 | COc1ccc(C(=O)OC2CC[C@@]3(C)C4CCC5[C@]6(O)CC(O)[C@@]7(O)C(CN8CC(C)CCC8[C@@]7(C)O)[C@]6(O)C[C@@]53O[C@]24O)cc1OC (stereo partly specified) | inactive | –
8 | Cc1ccccc1CC(=O)N(CCN(C)C)CC1CCCN(Cc2ccccc2F)C1 (stereo unspecified) | inactive | –
9 | CC/C(=C\C=C\[C@@H]1C=C[C@@H]2CCC[C@H]2[C@@H]1C(=O)c1ccc[nH]1)[C@@H]1O[C@@H]([C@@H](C)C(=O)O)CC[C@@H]1C | – | 499% (active)
10 | O=C1NC(=O)N(Cc2ccc(F)cc2)C(=O)/C1=C/c1cccs1 | inactive | –
11 | Brc1ccc2c(c1)C(OC1CN3CCC1CC3)c1ccccc1CS2 (stereo unspecified) | inactive | –
12 | C/C1=C\[C@@H](C)C/C=C/[C@H]2[C@@H]3O[C@]3(C)[C@@H](C)[C@H]3[C@H](Cc4c[nH]c5ccccc45)NC(=O)[C@]32C(=O)/C=C/C(=O)[C@@H]1O | inactive | –
13 | Cc1c(Cl)cccc1NC(=S)N1CC2CC(C1)c1cccc(=O)n1C2 (stereo unspecified) | inactive | –
14 | O=[N+]([O-])c1cccc(C2N3CCCN23)c1 (stereo unspecified) | inactive | –
15 | CC(=O)OC(C)(C)/C=C/C(=O)C(C)(O)C1[C@H](O)C[C@@]2(C)C3CC=C4C(CC[C@@H](O)C4(C)C)[C@]3(CO)C(=O)C[C@]12C (stereo partly specified) | inactive | –
16 | COc1ccc2c(c1)/C(=C/c1cnc[nH]1)C(=O)N2 | inactive | –
17 | Nc1ncnc2c1ccn2[C@@H]1O[C@H](CO)[C@@H](O)[C@H]1O | inactive | –
18 | CCN(CC)C(=O)c1ccc(NC(=O)CSc2nnnn2-c2cc(OC)ccc2OC)cc1 | inactive | –
19 | CCOP(=S)(OCC)c1ccc(N(C)C)cc1 | inactive | –

Row | Structure (SMILES) | outcome | activation
20 | CCOC(=O)C1C(=O)NC2(C)CC1c1cc(OC)ccc1O2 (stereo unspecified) | inactive | –
21 | O=C(c1ccc(-c2ccccc2)cc1)C1CCCN(Cc2ccn[nH]2)C1 (stereo unspecified) | inactive | –
22 | O=C(O)c1cccc2c1NC(c1cccc([N+](=O)[O-])c1)C1CC(Sc3ccccc3[N+](=O)[O-])C(Cl)C21 (stereo unspecified) | inactive | –
23 | CCOP1(=S)Oc2cc3c(cc2C(C(=O)OC)(C(F)(F)F)O1)OCO3 (stereo unspecified) | inactive | –
24 | CC1(C)CSC(=NCc2ccccc2)N1 | inactive | –
25 | CN1CCC(c2c[nH]c3ccccc23)C1 (stereo unspecified) | inactive | –
26 | N#CCCn1cc(C(=O)Nc2ccccc2Cl)c(-c2ccc(F)cc2)n1 | inactive | –
27 | CC1=CC2/C=C(\C)CCC(O)C(O)/C=C/C(=O)C23C(=O)NC(CC(C)C)C3C1C (stereo unspecified) | inactive | –
28 | Cc1nc2ccccc2c(=O)n1/N=C/c1cc(Br)cc(Br)c1O | inactive | –
29 | C/C=C(\C)C(=O)N[C@@H](c1ccccc1)[C@@H](O)C(=O)O[C@H]1C[C@@]2(O)[C@@H](OC(=O)c3ccccc3)C3[C@](C)(C(=O)[C@H](OC(C)=O)C(=C1C)C2(C)C)[C@@H](O)C[C@H]1OC[C@@]31OC(C)=O (stereo partly specified) | inactive | –
30 | CCOc1cc(C=C2C(=O)NC(=O)NC2=O)ccc1OS(=O)(=O)c1ccccc1 | inactive | –
31 | O=[N+]([O-])c1ccc(N2CCOCC2)c2ccncc12 | inactive | –
32 | Cn1cccc1/C=C1/C(=O)NC(=S)N(Cc2ccc(F)cc2)C1=O | inactive | –
33 | C=C(C)[C@@]12OC3(c4ccccc4)O[C@@H]1C1[C@@H]4O[C@]4(CO)[C@@H](O)[C@]4(O)C(=O)C(C)=C[C@H]4[C@@]1(O3)[C@H](C)[C@H]2OC(=O)/C=C/C=C/c1ccccc1 (stereo partly specified) | inactive | –
34 | Cc1ccccc1-n1c(O)c(/C=N/N2CCOCC2)c(=O)[nH]c1=S | inactive | –
35 | CC(=NCc1ccc(F)cc1)c1c(O)n(C)c(=O)n(C)c1=O | – | 144% (active)
36 | Cc1ccc(/C=C2/C(=O)NC(=O)N(CCc3ccc(F)cc3)C2=O)o1 | inactive | –
37 | N#Cc1c(N2CCNCC2)nc(-c2ccco2)c2c1CCCC2 | inactive | –
38 | CCOc1cc(CNCCc2c[nH]c3ccccc23)cc(Cl)c1OCC | inactive | –

Target: Potassium voltage-gated channel subfamily KQT member 1 (Homo sapiens) (UniProt P51787)
Sequence (P51787 whole entry, looked up): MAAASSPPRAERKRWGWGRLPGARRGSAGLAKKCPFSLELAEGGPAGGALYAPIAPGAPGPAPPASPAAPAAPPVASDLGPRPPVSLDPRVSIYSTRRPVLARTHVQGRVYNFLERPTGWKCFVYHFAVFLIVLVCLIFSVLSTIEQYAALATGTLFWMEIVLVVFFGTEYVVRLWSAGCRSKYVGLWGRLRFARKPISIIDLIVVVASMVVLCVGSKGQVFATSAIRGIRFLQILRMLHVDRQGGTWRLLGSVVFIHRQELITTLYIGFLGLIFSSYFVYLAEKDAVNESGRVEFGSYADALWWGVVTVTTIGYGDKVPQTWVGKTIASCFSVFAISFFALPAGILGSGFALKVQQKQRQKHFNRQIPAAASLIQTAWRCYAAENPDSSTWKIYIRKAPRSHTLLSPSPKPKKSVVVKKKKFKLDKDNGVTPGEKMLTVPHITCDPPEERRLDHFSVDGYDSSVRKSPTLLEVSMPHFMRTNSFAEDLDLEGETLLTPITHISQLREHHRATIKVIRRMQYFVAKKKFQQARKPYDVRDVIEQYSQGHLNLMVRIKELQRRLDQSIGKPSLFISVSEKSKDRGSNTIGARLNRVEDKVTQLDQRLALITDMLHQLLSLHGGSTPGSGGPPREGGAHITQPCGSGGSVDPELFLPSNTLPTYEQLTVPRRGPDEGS
Test: enhancement of KCNQ1 channel thallium flux – FluxOR thallium flux, CHO cells, duplicates, confirmation (AID 493007;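 active = potentiation averaged over duplicate wells exceeding buffer-only control mean by more than 3 SD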;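 for outcome: cells depolarized by a potassium plus thallium sulfate stimulus after compound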)
Conditions: KCNQ1 cell line, FluxOR thallium flux fluorescence, at 10 µM; hits give high values, % of reference activator effect, buffer zero
Procedure, shortened: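 Test system – KCNQ1-expressing CHO cell line · Incubation – FluxOR dye loading 90 min, compound exposure 20 min, room temperature · Detection – FluxOR Tl+ flux fluorescence, 10 s baseline plus 110 s recording · Controls – buffer-only wells as 0% and R-L3 activator as 100%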

Row | Structure (SMILES) | outcome | potentiation
39 | CN1CCN(c2cc(N3CCCC3)c([N+](=O)[O-])cc2F)CC1 | inactive | –
40 | CC1(C)C[C@H]2C=C(C=O)[C@]3(C=O)C[C@]3(C)[C@H]2C1 | – | 24% (active)
41 | O=c1c(C=NCCN2CCNCC2)c(O)n(C2CCCCC2)c(=O)n1C1CCCCC1 | inactive | –
42 | COc1cc(-n2c(=S)[nH]c3ccccc3c2=O)c(Cl)cc1Cl | inactive | –
43 | c1ccc2c(c1)Sc1ccccc1N2CC1CN2CCC1CC2 (stereo unspecified) | inactive | –
44 | COc1ccc(C2NCc3ccc4c(c3-n3cccc32)OCO4)cc1O (stereo unspecified) | inactive | –
45 | COc1ccc(C(=O)OC2CC[C@@]3(C)C4CCC5[C@]6(O)CC(O)[C@@]7(O)C(CN8CC(C)CCC8[C@@]7(C)O)[C@]6(O)C[C@@]53O[C@]24O)cc1OC (stereo partly specified) | – | 25.5% (active)
46 | Cc1ccccc1CC(=O)N(CCN(C)C)CC1CCCN(Cc2ccccc2F)C1 (stereo unspecified) | inactive | –
47 | CC/C(=C\C=C\[C@@H]1C=C[C@@H]2CCC[C@H]2[C@@H]1C(=O)c1ccc[nH]1)[C@@H]1O[C@@H]([C@@H](C)C(=O)O)CC[C@@H]1C | – | 166% (active)
48 | O=C1NC(=O)N(Cc2ccc(F)cc2)C(=O)/C1=C/c1cccs1 | inactive | –
49 | Brc1ccc2c(c1)C(OC1CN3CCC1CC3)c1ccccc1CS2 (stereo unspecified) | – | 40.5% (active)
50 | C/C1=C\[C@@H](C)C/C=C/[C@H]2[C@@H]3O[C@]3(C)[C@@H](C)[C@H]3[C@H](Cc4c[nH]c5ccccc45)NC(=O)[C@]32C(=O)/C=C/C(=O)[C@@H]1O | – | 20.5% (active)
51 | Cc1c(Cl)cccc1NC(=S)N1CC2CC(C1)c1cccc(=O)n1C2 (stereo unspecified) | inactive | –
52 | O=[N+]([O-])c1cccc(C2N3CCCN23)c1 (stereo unspecified) | inactive | –
53 | CC(=O)OC(C)(C)/C=C/C(=O)C(C)(O)C1[C@H](O)C[C@@]2(C)C3CC=C4C(CC[C@@H](O)C4(C)C)[C@]3(CO)C(=O)C[C@]12C (stereo partly specified) | inactive | –
54 | COc1ccc2c(c1)/C(=C/c1cnc[nH]1)C(=O)N2 | inactive | –
55 | Nc1ncnc2c1ccn2[C@@H]1O[C@H](CO)[C@@H](O)[C@H]1O | inactive | –
56 | CCN(CC)C(=O)c1ccc(NC(=O)CSc2nnnn2-c2cc(OC)ccc2OC)cc1 | inactive | –
57 | CCOP(=S)(OCC)c1ccc(N(C)C)cc1 | inactive | –

Row | Structure (SMILES) | outcome | potentiation
58 | CCOC(=O)C1C(=O)NC2(C)CC1c1cc(OC)ccc1O2 (stereo unspecified) | inactive | –
59 | O=C(c1ccc(-c2ccccc2)cc1)C1CCCN(Cc2ccn[nH]2)C1 (stereo unspecified) | inactive | –
60 | O=C(O)c1cccc2c1NC(c1cccc([N+](=O)[O-])c1)C1CC(Sc3ccccc3[N+](=O)[O-])C(Cl)C21 (stereo unspecified) | inactive | –
61 | CCOP1(=S)Oc2cc3c(cc2C(C(=O)OC)(C(F)(F)F)O1)OCO3 (stereo unspecified) | inactive | –
62 | CC1(C)CSC(=NCc2ccccc2)N1 | – | 23% (active)
63 | CN1CCC(c2c[nH]c3ccccc23)C1 (stereo unspecified) | inactive | –
64 | N#CCCn1cc(C(=O)Nc2ccccc2Cl)c(-c2ccc(F)cc2)n1 | inactive | –
65 | CC1=CC2/C=C(\C)CCC(O)C(O)/C=C/C(=O)C23C(=O)NC(CC(C)C)C3C1C (stereo unspecified) | – | 23% (active)
66 | Cc1nc2ccccc2c(=O)n1/N=C/c1cc(Br)cc(Br)c1O | inactive | –
67 | C/C=C(\C)C(=O)N[C@@H](c1ccccc1)[C@@H](O)C(=O)O[C@H]1C[C@@]2(O)[C@@H](OC(=O)c3ccccc3)C3[C@](C)(C(=O)[C@H](OC(C)=O)C(=C1C)C2(C)C)[C@@H](O)C[C@H]1OC[C@@]31OC(C)=O (stereo partly specified) | inactive | –
68 | CCOc1cc(C=C2C(=O)NC(=O)NC2=O)ccc1OS(=O)(=O)c1ccccc1 | inactive | –
69 | O=[N+]([O-])c1ccc(N2CCOCC2)c2ccncc12 | inactive | –
70 | Cn1cccc1/C=C1/C(=O)NC(=S)N(Cc2ccc(F)cc2)C1=O | inactive | –
71 | C=C(C)[C@@]12OC3(c4ccccc4)O[C@@H]1C1[C@@H]4O[C@]4(CO)[C@@H](O)[C@]4(O)C(=O)C(C)=C[C@H]4[C@@]1(O3)[C@H](C)[C@H]2OC(=O)/C=C/C=C/c1ccccc1 (stereo partly specified) | inactive | –
72 | Cc1ccccc1-n1c(O)c(/C=N/N2CCOCC2)c(=O)[nH]c1=S | inactive | –
73 | CC(=NCc1ccc(F)cc1)c1c(O)n(C)c(=O)n(C)c1=O | – | 91.5% (active)
74 | Cc1ccc(/C=C2/C(=O)NC(=O)N(CCc3ccc(F)cc3)C2=O)o1 | inactive | –
75 | N#Cc1c(N2CCNCC2)nc(-c2ccco2)c2c1CCCC2 | inactive | –
76 | CCOc1cc(CNCCc2c[nH]c3ccccc23)cc(Cl)c1OCC | – | 19% (active)
